Screens (PubChem BioAssay)
HTR2A ag – activates the mouse 5-HT2A serotonin receptor. P35363. AID 624169. 360,000 compounds, 0.66% hits. CHO-K1 mHTR2A beta-arrestin complementation, luminescence; percent of 30 µM serotonin response. activation, % at 7.6 µM;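 active = activation above a run cutoff, the mean activation of all tested compounds plus 3 SD, cut at about 14% in these data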;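 also: 0% = plate median of compound wells and 100% = 30 µM serotonin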
AI-2 QS modul – modulators of Vibrio harveyi AI-2 quorum sensing system. Vibrio harveyi JMH597 AI-2 luminescence/OD600 ratio, 9 h; stronger effect = lower value; strain lacks LuxN and CqsS sensors; 0 = neutral-control median. activity change, % at 7.5 µM. 300,000 compounds, 0.4% hits; in the data active = activity change below about -75%, passing the limit was not always enough;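 also: luminescence divided by OD600 gain over 9 h not by final OD600 alone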
Tb MetRS inh – Trypanosoma brucei MetRS inhibition | purified T. brucei MetRS, ATP depletion, Kinase-Glo luminescence | inhibition, % at 11.9 µM | 360,000 compounds, 0.4% hits;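 active = inhibition above a per-plate cutoff of the control wells' mean inhibition plus 3 SD, cut at about 5.5% in these data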;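 also: 0% = DMSO wells median and 100% = median of wells with control inhibitor compound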
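Dosing: 11.9 µM single point; system: parasite MetRS enzyme; technique: luminescence of leftover ATP; times: 15 min enzyme-compound preincubation, 2 h reaction, 10 min detection, 25 °C; replicates: each compound tested once; read-out basis: percent inhibition relative to median high and low control wells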
MsrA act – activates bovine MsrA enzyme. activation, % at 10.6 µM. AID 602163. purified bovine MsrA, absorbance read-out. 360,000 compounds, 0.3% hits; in the data active = activation above about 7.5%;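 also: 0% = vehicle and 100% = reference activator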
MsrA inh – inhibitors of bovine MsrA; AID 651718; 360,000 compounds, 0.75% hits; inhibition, % at 15.5 µM; purified bovine MsrA, absorbance read-out; in the data active = inhibition above about 4.5%;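 also: 0% = vehicle wells with enzyme and 100% = reference inhibitor wells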
AHR act – activators of human aryl hydrocarbon receptor | activation, % at 5 µM | P35869 | 320,000 compounds, 2.5% hits | AHR-responsive luciferase reporter cells, luminescence; in the data active = activation above about 47%;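 also: 0% = vehicle wells and 100% = reference agonist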
Target sequence (P35869 whole entry, looked up): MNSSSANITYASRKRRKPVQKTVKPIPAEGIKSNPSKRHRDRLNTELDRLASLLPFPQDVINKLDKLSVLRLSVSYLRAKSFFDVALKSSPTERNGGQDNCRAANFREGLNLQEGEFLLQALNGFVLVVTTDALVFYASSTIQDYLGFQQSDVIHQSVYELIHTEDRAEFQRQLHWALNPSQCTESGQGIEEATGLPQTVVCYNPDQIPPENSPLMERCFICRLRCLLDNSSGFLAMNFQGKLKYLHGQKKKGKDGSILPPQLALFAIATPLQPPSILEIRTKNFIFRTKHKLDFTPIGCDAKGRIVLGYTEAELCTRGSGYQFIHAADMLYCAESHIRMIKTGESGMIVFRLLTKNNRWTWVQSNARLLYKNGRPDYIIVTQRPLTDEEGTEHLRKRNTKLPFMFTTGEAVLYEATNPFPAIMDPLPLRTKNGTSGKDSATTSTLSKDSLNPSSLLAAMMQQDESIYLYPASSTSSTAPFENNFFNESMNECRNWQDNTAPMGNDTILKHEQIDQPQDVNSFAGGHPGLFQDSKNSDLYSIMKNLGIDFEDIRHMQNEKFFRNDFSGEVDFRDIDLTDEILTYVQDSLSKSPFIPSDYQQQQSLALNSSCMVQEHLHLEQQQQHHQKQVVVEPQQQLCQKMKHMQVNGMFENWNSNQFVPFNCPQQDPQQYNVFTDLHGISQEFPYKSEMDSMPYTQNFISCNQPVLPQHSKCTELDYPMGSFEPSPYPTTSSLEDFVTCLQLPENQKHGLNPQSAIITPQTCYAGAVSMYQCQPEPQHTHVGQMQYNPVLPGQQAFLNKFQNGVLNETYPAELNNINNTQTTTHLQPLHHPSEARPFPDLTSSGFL
TbMetRS confirm – confirmation of Trypanosoma brucei MetRS inhibitors. shares compounds with Tb MetRS inh. 1,400 compounds, 93% hits. T. brucei MetRS enzyme, luminescence (ATP depletion). inhibition, % at 11.9 µM; in the data active = inhibition above about 7%
Jurkat tox – counter-screen for T. brucei MetRS inhibitors: Jurkat cell cytotoxicity; inhibition, % at 8.3 µM; shares compounds with Tb MetRS inh; 1,400 compounds, 12% hits; Jurkat cells viability, ATP luminescence; in the data active = inhibition above about 15%;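 also: 0% = vehicle and 100% = reference inhibitor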
Tb MetRS inh FP – T. brucei MetRS inhibition, orthogonal assay | purified T. brucei MetRS, fluorescence polarization | shares compounds with Tb MetRS inh | 1,400 compounds, 44% hits | inhibition, % at 11.9 µM; in the data active = inhibition above about 17%;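 also: 0% = vehicle wells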
The depositor's hits bear a star; x = no result shown. Compounds with a hit are over-represented: about 4.4% of the library has one in this group of screens.

SMILES	HTR2A ag	AI-2 QS modul	Tb MetRS inh	MsrA act	MsrA inh	AHR act	TbMetRS confirm	Jurkat tox	Tb MetRS inh FP
CCN(C(=O)CSc1nc(N)cc(N)n1)C1CCS(=O)(=O)C1 (centres undefined)	2.9	-1.4	0.5	-1.1	-0.6	-1.6	x	x	x
CC(c1ccc(Cl)cc1)N(CCN(C)C)c1ccccn1 (centres undefined)	x	x	x	x	-0.5	x	x	x	x
COc1cc(C2C(C#N)=C(N)Oc3cc(N(C)C)ccc32)cc2c1OCO2 (centres undefined)	-3.5	44.6	18.8*	-5.1	0.7	4.0	2.0	81.9*	7.5
CN(CC(=O)Nc1ccc(Cl)c(C(F)(F)F)c1)C(=O)/C=C/c1ccco1	-1.1	14.7	29.5*	-1.3	1.2	-0.4	37.8*	0.6	21.0*
O=C(Nc1ccccc1Cl)Nc1ccnn1C1CCN(C(=O)C2CCOC2)CC1 (centres undefined)	-4.5	x	-0.1	-4.3	0.4	x	x	x	x
COc1ccc(S(=O)(=O)NNC(=O)c2cc3cc4ccccc4nc3s2)cc1	0.9	-2.2	5.8*	-6.8	1.5	3.9	14.1*	-3.3	14.3
Cc1ccc2[nH]c(CSc3ccccc3)cc(=O)c2c1	-1.6	17.6	10.7*	-2.5	4.5	16.4	22.7*	4.9	-2.0
COc1ccccc1NC(=S)Nc1ccc2cn[nH]c2c1	-0.2	0.7	7.8*	-2.3	0.9	46.8	1.9	1.9	1.4
CNC(=O)c1ccc(NC(=O)Nc2ccccc2)cc1	-1.9	-4.4	0.9	-2.6	-0.2	8.9	x	x	x
Cc1ccc(NC(=O)C=NOCC(=O)Nc2cc(C)cc(C)c2)cc1	-4.3	x	24.0*	-0.7	0.1	16.6	58.2*	-3.7	40.7*
NS(=O)(=O)c1ccc(NC(=O)CSc2nc3c(c(=O)[nH]2)CCCC3)cc1	0.6	22.4	0.3	1.5	-0.4	0.8	x	x	x
O=C(NCCc1ccc(Cl)cc1)Nc1ccc(F)cc1	-7.2	2.3	17.6*	-0.5	0.8	3.0	30.1*	-2.7	12.3
CC1CC1C(=O)OCC(=O)Nc1ccc(Cl)cn1 (centres undefined)	1.5	x	-0.1	-1.1	-0.3	5.0	x	x	x
O=C(C1CCN(S(=O)(=O)N2CCOCC2)CC1)N1CCOCC1	-1.6	8.3	-0.4	-2.6	-0.3	1.4	x	x	x
CCc1cc2c(SCC(=O)N3CCN(C(=O)c4cccs4)CC3)ncnc2s1	2.2	x	-0.3	-1.2	0.5	x	x	x	x
Cn1c(SCC(=O)NCc2ccco2)nnc1-c1ccc(S(=O)(=O)N2CCOCC2)cc1	-1.1	18.3	-0.2	-2.3	-0.3	0.0	x	x	x
Cc1ccccc1-c1cccc2[nH]c3c(c12)CCN1C(=O)[C@H]2[C@H](C)ON(C)[C@H]2C[C@@H]31	x	x	x	x	-0.6	x	x	x	x
NC(=O)c1ncn([C@@H]2O[C@H](C(=O)N[C@H](Cc3c[nH]c4ccccc34)C(=O)NCC(=O)N3CCCCC3)[C@@H](O)[C@H]2O)n1	x	x	x	x	0.3	x	x	x	x
Cc1cc(-c2ccc(C(C)C)c(S(=O)(=O)N3CCN(c4ccccn4)CC3)c2)on1	2.0	29.0	8.0*	-3.8	0.4	4.4	12.4*	50.5*	4.2
COc1ccc(-c2noc(-c3ccoc3C)n2)cc1	0.3	14.7	1.4	-14.7	1.5	26.4	x	x	x
O=C(CSc1nc2ccccc2[nH]1)Nc1cccc(S(=O)(=O)N2CCOCC2)c1	0.5	15.2	40.4*	-10.2	-1.3	1.0	39.9*	5.9	18.4*
CC(OC(=O)CNC(=O)c1ccc(Cl)c([N+](=O)[O-])c1)C(=O)NC1CCCCC1C (centres undefined)	0.8	x	7.2*	-3.0	-0.5	x	26.1*	-1.2	12.8
CCOC(=O)C1=C(C(=O)OCC)C2N(Cc3ccc(Br)cc3)c3ccccc3[C@@]23C[C@@H](C(=O)OC)N(S(=O)(=O)c2ccc(OC)cc2)C3=N1 (some centres undefined)	x	x	x	x	0.5	x	x	x	x
O=C(CCC(=O)OCc1ccc(Br)cc1)Nc1ccccc1	-0.8	18.7	6.1*	-1.5	-1.3	1.0	13.8*	-3.4	5.5
O=C(NNC(=O)c1ccccc1Cl)c1ccc(-n2cncn2)c([N+](=O)[O-])c1	1.2	x	7.8*	-4.0	1.0	0.2	33.0*	5.5	11.6
SMILES	HTR2A ag	AI-2 QS modul	Tb MetRS inh	MsrA act	MsrA inh	AHR act	TbMetRS confirm	Jurkat tox	Tb MetRS inh FP
O=C(COC(=O)c1ccc(F)cc1Cl)NC1CCS(=O)(=O)C1 (centres undefined)	9.4	x	-0.9	-15.2	1.1	-0.3	x	x	x
O=C1CCC(=O)N1CCc1c[nH]c2ccccc12	5.0	19.0	-0.9	-3.7	-0.6	-5.2	x	x	x
C[C@H](CO)N1C[C@H](C)[C@@H](CN(C)C(=O)NC2CCCCC2)Oc2c(NC(=O)Cc3ccccc3)cccc2C1=O	-3.2	x	-0.2	-1.8	1.1	0.0	x	x	x
Cn1nc(C(F)(F)F)c(-c2ccc(F)cc2)c1NC(=O)Nc1ccc(F)cc1	-2.0	7.0	9.4*	-9.6	-0.5	-0.6	21.2*	6.0	14.4
CC1CCN(S(=O)(=O)c2ccc(C(=O)N3CCCC3C(=O)O)cc2)CC1 (centres undefined)	0.5	x	-0.3	-5.4	0.1	-1.7	x	x	x
COCCn1c(-c2ccc(OC)cc2)nc2ccccc21	3.8	25.5	1.4	-1.5	-0.4	6.4	x	x	x
O=C(Nc1cccc(-c2nc3ccccc3[nH]2)c1)c1ccco1	0.2	14.1	5.7*	-0.5	-1.8	51.4*	8.8*	6.6	15.5
NC(c1csc(NC(=O)Nc2cccc(Cl)c2)n1)C1CCCCC1 (centres undefined)	0.8	x	0.7	1.4	-0.3	x	x	x	x
Cc1cc(NC(=O)c2ccc(Cl)cc2Cl)n(CCC#N)n1	-1.6	9.4	6.4*	1.0	-0.3	4.4	13.4*	5.2	12.3
COc1c(Cl)cc(Cl)cc1CNc1ccc(S(N)(=O)=O)cc1	3.6	-2.2	15.6*	-3.8	1.3	-0.4	25.3*	17.4*	11.7
S=c1[nH]nc(C2CCCCC2)n1/N=C/c1cccc(Cl)c1Cl	1.3	19.5	-0.8	-1.8	0.0	x	x	x	x
Nc1nc(CSc2n[nH]c(-c3ccccc3)n2)nc(Nc2ccccc2)n1	13.4	4.3	-0.9	-13.9	3.1	3.8	x	x	x
COc1cccc(NC(=O)CN(C)CC(=O)Nc2ccc(Br)cc2)c1	2.6	1.1	11.3*	-1.3	-0.6	9.8	19.7*	2.8	22.6*
O=C(CSCC(=O)OCn1nnc2ccccc2c1=O)Nc1ccc(Cl)cc1	-2.1	17.7	16.0*	-0.6	1.2	-2.9	14.3*	6.1	2.8
